Assay results as given in ChEMBL document CHEMBL1152305, “Synthesis and ribonucleotide reductase inhibitory activity of thiosemicarbazones” (Bioorg Med Chem Lett, 2008).
pIC50: −log10 of the molar value.

Assay: Inhibition of human recombinant ribonucleotide reductase expressed in BL21 (DE3) bacteria assessed as conversion of [3H]CDP to [3H]dCDP
Method in brief: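 Recombinant human hRRM1 and hRRM2 subunits (BL21(DE3) expression, Ni(II) affinity purified) preincubated together with compound at room temperature 30 min, 1% v/v DMSO final. Phosphodiesterase dephosphorylation, HPLC radio-flow separation of cytidine/deoxycytidine. IC50 from nonlinear fit versus DMSO control; three tests in duplicate.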

With `COc1cc(/C=N/NC(=S)Nc2ccccc2)ccc1O` the pIC50 was less than 3.30.
`Oc1ccc(/C=N/NC(=S)Nc2ccc(Cl)cc2)cc1` gave a pIC50 of 3.54.
In the case of `Oc1ccc(/C=N/NC(=S)Nc2ccc(O)cc2)cc1`, the pIC50 was 4.36.
`Oc1ccc(/C=N/NC(=S)Nc2ccccc2)cc1` gave a pIC50 of 3.62.
Work on `S=C(N/N=C/c1ccco1)Nc1ccc(Cl)cc1` yielded a pIC50 of less than 3.30.
`COc1cc(/C=N/NC(=S)Nc2ccc(Cl)cc2)ccc1O` gave a pIC50 of less than 3.30.
For `Oc1ccccc1/C=N/NC(=S)Nc1ccc(Cl)cc1`, the pIC50 was less than 3.30.
With `Cc1ccccc1NC(=S)N/N=C/c1ccc(O)cc1` the pIC50 was 4.44.
Molecule `Oc1ccc(/C=N/NC(=S)Nc2ccccc2Cl)cc1` has a pIC50 of 4.33.
Molecule `Cc1cccc(NC(=S)N/N=C/c2ccc(O)cc2)c1` has a pIC50 of 4.52.
`O=[N+]([O-])c1ccccc1NC(=S)N/N=C/c1ccc(O)cc1` gave a pIC50 of 4.41.
In the case of `O=[N+]([O-])c1ccc(NC(=S)N/N=C/c2ccc(O)cc2)cc1`, the pIC50 was 4.35.
Work on `Oc1ccc(/C=N/NC(=S)Nc2cccc(Cl)c2)cc1` yielded a pIC50 of 4.53.
`Oc1ccccc1/C=N/NC(=S)Nc1ccccc1` showed a pIC50 of less than 3.30.
`Oc1ccc(/C=N/NC(=S)Nc2ccccc2O)cc1` showed a pIC50 of 4.53.
`Oc1ccc(/C=N/NC(=S)Nc2cccc(O)c2)cc1` showed a pIC50 of 4.54.
For `S=C(N/N=C/c1cccs1)Nc1ccc(Cl)cc1`, the pIC50 was less than 3.30.
`Cc1ccc(NC(=S)N/N=C/c2ccc(O)cc2)cc1` gave a pIC50 of 4.85.
For `COc1ccccc1NC(=S)N/N=C/c1ccc(O)cc1`, the pIC50 was 4.38.
Work on `NC(=O)NO` [HYDROXYUREA] yielded a pIC50 of 3.83.
For `NC(=S)N/N=C/c1ncccc1N` [TRIAPINE], the pIC50 was 5.65.
